Usually inhibition stands for the relative decrease from the control value, in per cent. Broadly, the IC50 is the midpoint of a concentration-inhibition curve. The term CC50 denotes the concentration giving 50% cytotoxicity. A word on the solubility: it is the concentration that dissolves in the medium under given conditions.

This is an account of results in ChEMBL document CHEMBL5325427.

≈ marks a conversion by molar mass, not a printed value. Calls of active or inactive are those of the source. No cut-off for these calls is given here.

Series [1] concerns the target Replicase polyprotein 1ab (Severe acute respiratory syndrome coronavirus 2) (UniProt P0DTD1). Briefly: Inhibition of SARS-CoV-2 3CLpro at 10 ug/ml preincubated with enzyme for 30 mins followed by substrate addition and measured after 4 hrs by fluorescence based analysis. The note with it: dose 10.0 µg/ml, time 4.5 hrs. The essentials: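 Recombinant SARS-CoV-2 3CLpro (1.5 ng/μl) was pre-incubated with compound 30 min at RT. Fluorogenic substrate was added to a final 40 μM and incubated 4 h at RT. Fluorescence was read at Ex 360/Em 460 nm. Wells were run in triplicate and blank was subtracted.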

The target of series [2] is Replicase polyprotein 1ab (Severe acute respiratory syndrome coronavirus 2, UniProt P0DTD1). Put plainly: Inhibition of recombinant SARS CoV-2 PL protease incubated for 2 hrs followed by substrate addition and measured after 1 hr by fluorescence based analysis.
Series [3] is described as follows: Stability in human liver microsomes assessed as half life at 1 uM in presence of NADPH by LC-MS-MS analysis. It is filed as ADME, Microsome. Background: Liver microsomes are vesicles of endoplasmic reticulum, rich in cytochrome P450 enzymes.
A short description of series [4]: Stability in CD-1 mouse liver microsomes assessed as compound remaining at 1 uM measured after 60 mins in absence of NADPH by LC-MS-MS analysis. It is filed as ADME, Microsome. The note with it: read-out: Stability. In short, it runs like this:
(§1)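 Compound was incubated in liver microsomes without NADPH. Percent remaining was measured after 60 min.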

In a further series the test system is Vero C1008. Briefly: (§2) Cytotoxicity against African green monkey Vero E6 cells measured after 72 hrs by crystal violet staining based analysis. It is filed as toxicity, cell-based. As to conditions: chlorocebus sabaeus, vero c1008, 72 h. The essentials:
(§3)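 Vero-E6 cells were seeded at 3 × 10^5 cells/mL, grown 24 h at 37 °C with 5% CO2, then given graded compound concentrations in triplicate for 72 h. Stocks were made in 10% DMSO in DMEM. Cells were fixed in 10% formalin, stained with 0.1% crystal violet, dissolved in methanol and read at A570. CC50 was taken by nonlinear regression of log concentration versus normalised response against untreated cells.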

Series [5] is described as follows: Aqueous solubility of the compound in PBS buffer at pH 7.4 at 200 uM by microplate reader method. It is filed as physicochemical.
Series [6] is described as follows: Selectivity index, ratio of CC50 for African green monkey Vero E6 cells to IC50 for antiviral activity against SARS-CoV-2 NRC-03-nhCoV infected in african green monkey Vero E6 cells. It is filed as toxicity, cell-based, Vero C1008. As to conditions: read-out: Ratio CC50/IC50.
Series [7] is described as follows: Stability in human microsomes assessed as compound remaining at 1 uM measured after 60 mins in absence of NADPH by LC-MS-MS analysis. It is filed as ADME, Microsome. The note with it: read-out: Stability. In short, it runs like this: as §1
Series [8] can be described thus: Stability in CD-1 mouse liver microsomes assessed as half life at 1 uM in presence of NADPH by LC-MS-MS analysis. It is filed as ADME, Microsome.
The subject of another series is SARS-CoV-2. Briefly: Antiviral activity against SARS-CoV-2 NRC-03-nhCoV infected in african green monkey Vero E6 cells assessed as inhibition of viral growth pre-infected cells with virus for 1 hr followed by compound addition for 1 hr and measured after 72 hrs by crystal violet staining based analysis. It is filed as functional, organism-based. The note with it: Severe acute respiratory syndrome coronavirus 2, NRC-03-nhCoV, Vero C1008.

Series [9] has as its target Replicase polyprotein 1ab (Severe acute respiratory syndrome coronavirus 2) (UniProt P0DTD1). Put plainly: Inhibition of recombinant SARS CoV-2 PL protease at 25 ug/ml incubated for 2 hrs followed by substrate addition and measured after 1 hr by fluorescence based analysis relative to control. The note with it: dose 25.0 µg/ml, time 3.0 hrs.
The nature of series [10]: as §2. It is filed as toxicity, cell-based, Vero C1008. As to conditions: chlorocebus sabaeus, Vero E6 cells. In short, it runs like this: as §3

Consider `COC(=O)C[C@@H]1COc2ccccc2[C@H](C(=O)NC(C)(C)C)N(CCc2c[nH]c3ccc(OC)cc23)C(=O)[C@@H]1c1nnc(-c2cccc(C(F)(F)F)c2)o1`, for which, in series [1], the inhibition result was “inactive”.
Turning to `COc1ccc2[nH]c3c(c2c1)C[C@]1(OC)CC[C@H]2c4c[nH]c5cccc(c45)CCN2[C@@H]1C3`, the IC50 in series [2] was 32.6 µM. Also, the inhibition entry in [1] is “inactive”.
`CC1(C)[C@H]2COc3ccc4ccccc4c3[C@H]2N=C2SC=C(c3ccc(S(=O)(=O)N4CCOCC4)cc3)N21`: the t1/2 in [3] amounted to 5.7 min; in [8], 11.2 min. In addition, the remaining at 1 h, 1 µM was found to be 92% in series [4] and 119% in series [7]. For the same molecule, the IC50 in [2] was 0.121 µM; in the series on SARS-CoV-2, 67.6 µg/mL (≈ 123 µM). The CC50 in the series on Vero C1008 is 43.12 µg/mL (≈ 78.7 µM). Moreover, in series [5], the concentration in solution (solubility at 200 µM) was 56.1 µM (≈ 30.7 µg/mL). Besides, in series [1], the inhibition entry is “inactive”. Besides, the selectivity ratio in series [6] was 0.64.
For the molecule `FC(F)(F)Oc1ccc(N/N=C2/C=C[C@@]3(CC2)CC[C@@H]2NCCc4cccc5[nH]c3c2c45)cc1`, the IC50 in [2] was 27.5 µM. In addition, the inhibition entry in series [1] was “inactive”.
Consider `COC(=O)CC1COc2c(cc3c4c2CCCN4CCC3)-c2c(NC(C)(C)C)n3c(-c4ccc(F)cc4)c(C)sc3[n+]21` (stereo not given), for which, in [2], the IC50 was 5.57 µM. The inhibition result in series [1] is “inactive”.
Regarding `C[C@]12C=CC(=O)C[C@H]1N1CCc3cccc4[nH]cc(c34)C1CO2` (stereo not given in full), the IC50 in series [2] was 19.7 µM. Besides, the inhibition result in [1] was “inactive”.
`COc1ccc2[nH]cc(CCN3C(=O)[C@H](c4nnc(-c5cccc(C(F)(F)F)c5)o4)[C@H](CC(=O)O)COc4ccccc4[C@@H]3C(=O)NC(C)(C)C)c2c1`: the half-inhibitory concentration (IC50) in [2] was 1.16 µM. For the same molecule, the inhibition entry in series [1] is “inactive”.
As to `Cc1ccc(N)cc1C(=O)N[C@H](C)c1cccc2ccccc12`, the inhibition result in series [1] is “inactive”.
Turning to `COC(=O)[C@@H]1CC2(C(=O)Nc3ccccc32)C2CC[C@@]3(OC)C=CC(=O)C[C@H]3N21` (stereo not given in full), in [2], the IC50 is 10.3 µM. Also, the inhibition entry in series [1] was “inactive”.
For `CC1=C(c2cccc3c2OCO3)N2C(=N[C@@H]3c4c(ccc5ccccc45)OC[C@@H]3C2(C)C)S1`, the IC50 in series [2] is 72.8 µM. Also, in [9], the inhibition came to 50%. Further, in [1], the inhibition result is “inactive”.
Consider `COC(=O)CC1COc2c(cc3c4c2CCCN4CCC3)-c2c(NC(C)(C)C)n3c(-c4ccccc4)c(-c4ccccc4)sc3[n+]21` (stereo not given), for which, in series [1], the inhibition entry was “inactive”.
As to `COC(=O)[C@H](Cc1ccc(OC)c(OC)c1)N1CC(c2cc(C)ccc2O)=N[C@@H](Cc2ccc(OC)c(OC)c2)C1=O`, the IC50 in [2] was 47.8 µM. Moreover, the inhibition in series [9] came out at 50%. Moreover, the inhibition entry in [1] was “inactive”.
Molecule `CO[C@@]12C=CC(=O)C[C@@H]1[n+]1c(c(NC(C)(C)C)n3c(-c4ccccc4)c(-c4ccccc4)sc31)CC2.O=S(=O)([O-])C(F)(F)F` yielded a CC50 at 72 h in series [10] of 89.7 µg/mL. In series [1], the inhibition entry was “inactive”. Also, the selectivity ratio in series [6] is 0.41. Besides, the IC50 with SARS-CoV-2 amounted to 217 µg/mL.
